{
  "source": "ChEMBL document CHEMBL1255444",
  "about": "“In vitro antibacterial activities of JNJ-Q2, a new broad-spectrum fluoroquinolone” (Antimicrob Agents Chemother, 2010)",
  "format_in_all_cases": "functional",
  "key": {"Staphylococcus aureus [1]": {"test_system": "Staphylococcus aureus", "experiment": "Antibacterial activity against methicillin-susceptible Staphylococcus aureus by broth microdilution method"}, "Streptococcus pyogenes": {"test_system": "Streptococcus pyogenes", "experiment": "Antibacterial activity against Streptococcus pyogenes by broth microdilution method", "outline": "(§1)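 MICs by CLSI M07-A7 broth microdilution in cation-adjusted Mueller-Hinton medium. For S. pneumoniae the medium was supplemented with 5% lysed horse blood. CLSI quality control strains were run alongside as appropriate.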"}, "Moraxella catarrhalis": {"test_system": "Moraxella catarrhalis", "experiment": "Antibacterial activity against Moraxella catarrhalis by broth microdilution method", "outline": "as §1"}, "Streptococcus pneumoniae [2]": {"test_system": "Streptococcus pneumoniae", "experiment": "Ratio of Ciprofloxacin MIC90 to compound MIC90 for ciprofloxacin-resistant Streptococcus pneumoniae"}, "Streptococcus pneumoniae [3]": {"test_system": "Streptococcus pneumoniae", "experiment": "Ratio of Moxifloxacin MIC90 to compound MIC90 for ciprofloxacin-resistant Streptococcus pneumoniae"}, "Streptococcus pneumoniae [4]": {"test_system": "Streptococcus pneumoniae", "experiment": "Ratio of Gemifloxacin MIC90 to compound MIC90 for ciprofloxacin-resistant Streptococcus pneumoniae"}, "Streptococcus pneumoniae [5]": {"test_system": "Streptococcus pneumoniae", "experiment": "Antibacterial activity against Streptococcus pneumoniae isolate OC6608 by broth microdilution method", "outline": "(§2)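 CLSI M07-A7 broth microdilution MIC. Medium was cation-adjusted Mueller-Hinton broth. For S. pneumoniae it was Mueller-Hinton supplemented with 5% lysed horse blood. CLSI quality-control strains were included as appropriate.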"}, "Streptococcus pneumoniae [6]": {"test_system": "Streptococcus pneumoniae", "experiment": "Antibacterial activity against Streptococcus pneumoniae isolate OC5462 assessed as log reduction in bacterial growth at 4 times MIC measured at 6 hrs by time-kill assay", "outline": "(§3)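 Drug was diluted from 50× stocks made in water or acidified water. Samples were taken at 6 and 24 h and serially diluted onto TSA-5% sheep blood plates. Plates were incubated 20–24 h at 37°C in 5% CO2 before counting CFU. Log10 titer change is given relative to the starting inoculum.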"}, "Streptococcus pneumoniae [7]": {"test_system": "Streptococcus pneumoniae", "experiment": "Antibacterial activity against Streptococcus pneumoniae isolate OC5462 assessed as log reduction in bacterial growth at 2 times MIC measured at 24 hrs by time-kill assay", "outline": "as §3"}, "Streptococcus pneumoniae [8]": {"test_system": "Streptococcus pneumoniae", "experiment": "Antibacterial activity against Streptococcus pneumoniae isolate OC6790 assessed as log reduction in bacterial growth at 4 times MIC measured at 6 hrs by time-kill assay", "outline": "as §3"}, "Streptococcus pneumoniae [9]": {"test_system": "Streptococcus pneumoniae", "experiment": "Antibacterial activity against Streptococcus pneumoniae isolate OC7368 by broth microdilution method", "outline": "as §2"}, "Streptococcus pneumoniae [10]": {"test_system": "Streptococcus pneumoniae", "experiment": "Antibacterial activity against Streptococcus pneumoniae isolate OC7368 assessed as log reduction in bacterial growth at 2 times MIC measured at 6 hrs by time-kill assay", "outline": "as §3"}, "Staphylococcus aureus [11]": {"test_system": "Staphylococcus aureus", "experiment": "Antibacterial activity against methicillin-resistant Staphylococcus aureus isolate OC8530 harboring gyrA S84L and parC I143V mutant gene assessed as log reduction in bacterial growth at 2 times MIC measured at 24 hrs by time-kill assay", "outline": "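Time-kill in cation-adjusted Mueller-Hinton broth. […] Samples were taken up to 24 h, serially diluted onto TSA and counted after 20–24 h at 37°C. Result is log10 decrease at 24 h from the starting inoculum; detection limit 100 CFU.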"}, "Staphylococcus aureus [12]": {"test_system": "Staphylococcus aureus", "experiment": "Antibacterial activity against methicillin-resistant Staphylococcus aureus isolate OC17042 harboring gyrA S84L/G106D, parC S80F and parE D732N mutant gene assessed as log reduction in bacterial growth at 2 times MIC measured at 24 hrs by time-kill assay", "outline": "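Overnight MRSA cultures were diluted into fresh cation-adjusted Mueller-Hinton broth to about 5 × 10^6 CFU/ml. […] Samples were plated serially diluted on trypticase soy agar, and CFU were counted after 20-24 h at 37°C. Value is the log10 decrease at 24 h from the starting inoculum; detection limit 100 CFU.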"}, "Staphylococcus aureus [13]": {"test_system": "Staphylococcus aureus", "experiment": "Antibacterial activity against methicillin-resistant Staphylococcus aureus isolate OC8525 harboring wild type quinolone resistance-determining region by agar dilution method", "outline": "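CLSI agar dilution MIC on cation-adjusted Mueller-Hinton medium. These were the MIC values used for the resistance studies, and CLSI quality-control strains were included as appropriate.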"}},
  "data": [
    {"smiles": "COc1c(N2CCC/C(=C(\\F)CN)C2)c(F)cc2c(=O)c(C(=O)O)cn(C3CC3)c12", "note": "[ACORAFLOXACIN]", "values": [
      {"measurement": "MIC50", "setting": "Staphylococcus aureus [1]", "value": 0.015, "unit": "µg/mL"},
      {"measurement": "MIC90", "setting": "Staphylococcus aureus [1]", "value": 0.015, "unit": "µg/mL"},
      {"measurement": "MIC", "setting": "Streptococcus pyogenes", "value": 0.008, "unit": "µg/mL"},
      {"measurement": "MIC50", "setting": "Streptococcus pyogenes", "value": 0.008, "unit": "µg/mL"},
      {"measurement": "MIC90", "setting": "Streptococcus pyogenes", "value": 0.015, "unit": "µg/mL"},
      {"measurement": "MIC", "setting": "Moraxella catarrhalis", "value": "≤ 0.015", "unit": "µg/mL"},
      {"measurement": "MIC50", "setting": "Moraxella catarrhalis", "value": "≤ 0.015", "unit": "µg/mL"},
      {"measurement": "MIC90", "setting": "Moraxella catarrhalis", "value": "≤ 0.015", "unit": "µg/mL"},
      {"measurement": "Ratio", "setting": "Streptococcus pneumoniae [2]", "value": 9},
      {"measurement": "Ratio", "setting": "Streptococcus pneumoniae [3]", "value": 9},
      {"measurement": "Ratio", "setting": "Streptococcus pneumoniae [4]", "value": 9},
      {"measurement": "MIC", "setting": "Streptococcus pneumoniae [5]", "value": 0.06, "unit": "µg/mL"},
      {"measurement": "deltalog10CFU/ml", "setting": "Streptococcus pneumoniae [6]", "value": 3.4},
      {"measurement": "deltalog10CFU/ml", "setting": "Streptococcus pneumoniae [7]", "value": 3.3},
      {"measurement": "deltalog10CFU/ml", "setting": "Streptococcus pneumoniae [8]", "value": 3.6},
      {"measurement": "MIC", "setting": "Streptococcus pneumoniae [9]", "value": 0.12, "unit": "µg/mL"},
      {"measurement": "deltalog10CFU/ml", "setting": "Streptococcus pneumoniae [10]", "value": 4},
      {"measurement": "deltalog10CFU/ml", "setting": "Staphylococcus aureus [11]", "value": 6.3},
      {"measurement": "deltalog10CFU/ml", "setting": "Staphylococcus aureus [12]", "value": 3.8},
      {"measurement": "MIC", "setting": "Staphylococcus aureus [13]", "value": 0.012, "unit": "µg/mL"}
    ]}
  ]
}
